Laboratory results as given in ChEMBL document CHEMBL4145453, “Synthesis, physicochemical properties, and biological activity of bile acids 3-glucuronides: Novel insights into bile acid signalling and detoxification” (Eur J Med Chem, 2018).
In brackets after ≈: the same amount, converted by molar mass.

Assays:
[1] = Solubility of the compound in pH 7.4 PBS buffer at 300 uM after 24 hrs by HPLC-ESI-MS analysis; assay type: physicochemical
Method in brief: (§1)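 Dried 1 mM stock (300 µL) was redissolved in 1 mL PBS pH 7.4 or acid solution pH 1.0 (nominal about 300 µM). Stirred 24 h at r.t., centrifuged, diluted 1:100 or 1:10, then quantified by HPLC-ESI-MS/MS in MRM mode against a 6-point calibration (0.01–10 µM).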

[2] = Octanol-HCl distribution coefficient, log P of the compound at pH 1 at 1 uM after 24 hrs by shake flask method; assay type: physicochemical
Method in brief: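 Shake-flask method, 1 µM bile acid in mutually pre-saturated 1-octanol/DPBS pH 7.4 or 1-octanol/HCl pH 1.0 (50:50). Equilibrated 24 h with stirring at r.t., then centrifuged. Aqueous-phase concentration before and after partition measured by HPLC-ESI-MS/MS.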

albumin = albumin (Bos taurus, UniProt P02769); experiment: Binding affinity to bovine serum albumin at 10 uM after 24 hrs by equilibrium dialysis method; assay type: ADME; conditions: cattle, read-out: PB (converted)
Sequence of albumin (P02769 whole entry): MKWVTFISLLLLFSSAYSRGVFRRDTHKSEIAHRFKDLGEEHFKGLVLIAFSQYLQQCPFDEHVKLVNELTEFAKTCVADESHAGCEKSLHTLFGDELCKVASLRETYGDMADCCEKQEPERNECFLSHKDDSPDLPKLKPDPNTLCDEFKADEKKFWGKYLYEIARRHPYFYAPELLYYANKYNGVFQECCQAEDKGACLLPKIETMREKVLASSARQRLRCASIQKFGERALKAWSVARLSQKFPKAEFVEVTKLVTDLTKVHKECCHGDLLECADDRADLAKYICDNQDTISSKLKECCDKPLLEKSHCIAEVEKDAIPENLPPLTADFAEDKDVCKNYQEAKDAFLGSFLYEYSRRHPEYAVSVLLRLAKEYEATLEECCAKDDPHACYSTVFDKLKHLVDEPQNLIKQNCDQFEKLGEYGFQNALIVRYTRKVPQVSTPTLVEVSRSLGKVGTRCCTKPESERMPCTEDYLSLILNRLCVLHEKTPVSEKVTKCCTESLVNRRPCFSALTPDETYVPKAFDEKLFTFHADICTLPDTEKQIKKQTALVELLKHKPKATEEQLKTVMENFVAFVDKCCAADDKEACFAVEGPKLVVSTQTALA

[3] = Solubility of the compound in pH 1 HCl solution at 300 uM after 24 hrs by HPLC-ESI-MS analysis; assay type: physicochemical; method in brief: as §1
Bile acid receptor = target: T1, Bile acid receptor (Homo sapiens, UniProt Q96RI1); experiment: Agonist activity at GST-tagged FXR-LBD (unknown origin) assessed as biotin-labeled SRC-1 recruitment after 30 mins by Alpha Screen assay
T1 sequence (Q96RI1 whole entry): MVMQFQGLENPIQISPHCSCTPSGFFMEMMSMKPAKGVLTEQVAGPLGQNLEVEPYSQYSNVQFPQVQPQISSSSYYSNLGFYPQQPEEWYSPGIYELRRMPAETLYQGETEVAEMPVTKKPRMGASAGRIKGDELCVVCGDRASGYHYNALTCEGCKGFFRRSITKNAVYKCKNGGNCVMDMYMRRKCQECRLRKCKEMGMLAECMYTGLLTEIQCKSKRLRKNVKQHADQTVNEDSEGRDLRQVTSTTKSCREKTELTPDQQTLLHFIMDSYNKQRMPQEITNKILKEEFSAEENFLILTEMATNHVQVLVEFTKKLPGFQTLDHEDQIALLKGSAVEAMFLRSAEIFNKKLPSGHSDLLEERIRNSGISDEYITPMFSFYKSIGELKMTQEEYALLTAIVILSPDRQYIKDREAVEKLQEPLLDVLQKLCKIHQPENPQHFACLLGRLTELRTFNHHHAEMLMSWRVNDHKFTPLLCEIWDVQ

[4] = target: T2, Bile acid receptor (Homo sapiens) (UniProt Q96RI1); experiment: Agonist activity at GST-tagged FXR-LBD (unknown origin) assessed as biotin-labeled SRC-1 recruitment after 30 mins by Alpha Screen assay relative to CDCA
T2 sequence (whole entry): T1 sequence (Q96RI1 whole entry)
Method in brief: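 GST-FXR-LBD (10 nM) with biotinylated SRC-1 peptide (30 nM), anti-GST acceptor and streptavidin donor beads; buffer 50 mM Tris pH 7.4, 50 mM KCl, 0.1% BSA, 1 mM DTT. Compound in DMSO, 30 min r.t., then beads 4 h dark r.t.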

EC50 (Bile acid receptor) [µM] | Efficacy [4] [%] | SMILES | solubility at 24 h, 300 µM [1] [µM] | logD at 24 h, 1 µM [2] | fraction unbound at 24 h, 10 µM (albumin) | solubility at 24 h, 300 µM [3] [µM]
 |  | C[C@H](CCC(=O)O)[C@H]1CC[C@H]2[C@@H]3[C@H](O)C[C@@H]4C[C@H](O)CC[C@]4(C)[C@H]3CC[C@]12C [CHENODIOL] | 282 (≈ 111 µg/mL) | 2.5 | 0.015 | 33 (≈ 13 µg/mL)
45 | 7 | C[C@H](CCC(=O)O)[C@H]1CC[C@H]2[C@@H]3CC[C@@H]4C[C@H](O)CC[C@]4(C)[C@H]3C[C@H](O)[C@]12C [DEOXYCHOLIC ACID] |  |  |  | 
